Active and inactive are the calls of the source. No cut-off for these calls is given here.
Experiments:
[1] = Antiinflammatory activity in human PMNC assessed as inhibition of proliferation; type: functional
Procedure, shortened: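 In vitro antiproliferation assay on human mononuclear cells (T lymphocytes, B lymphocytes and macrophages) isolated from peripheral blood. Compounds were tested at up to 100 µM, and activity was expressed as IC50.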

[2] = species: Homo sapiens; test: Antiinflammatory activity in human PMNC assessed as inhibition of proliferation upto 10 uM; type: functional

Row | Structure (SMILES) | IC50 [1] [µM] | Activity [2]
1 | C[C@@H]1CC[C@]2(C(=O)O)CC[C@]3(C)C(=CC[C@@H]4[C@@]5(C)[C@H](O)C(=O)[C@H](O)C(C)(C)[C@@H]5CC[C@]43C)[C@@H]2[C@]1(C)O | 32.5 | 
2 | C[C@@H]1CC[C@]2(C(=O)O)CC[C@]3(C)C(=CC[C@@H]4[C@@]5(C)C[C@@H](O)[C@@H](O)C(C)(C)[C@@H]5CC[C@]43C)[C@@H]2[C@]1(C)O [EUSCAPHIC ACID] | 28.8 | 
3 | C[C@@H]1CC[C@]2(C(=O)O)CC[C@]3(C)C(=CC[C@@H]4[C@@]5(C)C[C@@H](O)C(=O)C(C)(C)[C@@H]5CC[C@]43C)[C@@H]2[C@]1(C)O | 40 | 
4 | C=C[C@](C)(CCC=C(C)C)O[C@@H]1O[C@H](CO[C@@H]2O[C@@H](C)[C@H](OC(=O)/C=C/c3ccc(O)cc3)[C@@H](O[C@@H]3O[C@@H](C)[C@H](O)[C@@H](O)[C@H]3O)[C@H]2O)[C@@H](O)[C@H](O)[C@H]1O |  | inactive
5 | C[C@@H]1CC[C@]2(C(=O)O)CC[C@]3(C)C(=CC[C@@H]4[C@@]5(C)CC(=O)[C@H](O)C(C)(C)[C@@H]5CC[C@]43C)[C@@H]2[C@]1(C)O | 38.1 | 
6 | C[C@@H]1CC[C@]2(C(=O)O)CC[C@]3(C)C(=CC[C@@H]4[C@@]5(C)[C@H](O)[C@@H](O)C(=O)C(C)(C)[C@@H]5CC[C@]43C)[C@@H]2[C@]1(C)O | 26.9 | 
7 | C=C[C@](C)(CCC=C(C)C)O[C@@H]1O[C@H](CO[C@@H]2O[C@@H](C)[C@H](OC(=O)/C=C\c3ccc(O)cc3)[C@@H](O[C@@H]3O[C@@H](C)[C@H](O)[C@@H](O)[C@H]3O)[C@H]2O)[C@@H](O)[C@H](O)[C@H]1O |  | inactive

Source: ChEMBL document CHEMBL1155717, “Monoterpene glycosides and triterpene acids from Eriobotrya deflexa” (J Nat Prod, 2001)
